Compound activity deposited in PubChem BioAssay by several laboratories.
A selection: hits, their analogues and other compounds. The true share with any hit is near 2.2%.
Myeloid diff 2 – myeloid differentiation induction; 360,000 compounds, 1% hits; ER-HoxA9 myeloid progenitors, lysozyme-GFP differentiation, flow cytometry; calls only at 10 µM;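 active = normalized GFP-positive differentiation at or above the plate's own cutoff, the solvent-only control mean plus 3 SD; inconclusive = no clear call, values can overlap the other calls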;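 also: cells exposed to compound for four days before flow analysis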
HNF4A DNA FP – change in binding of human HNF4 alpha to DNA | AID 1224865 | activity change, % at 10 µM | P41235 | HNF4a-FITC DNA binding, fluorescence polarization, 1 h | 360,000 compounds, 0.3% hits; in the data active = activity change above about 30%, passing the limit was not always enough
CSN inh – inhibitors of human CSN-mediated cullin deneddylation; AID 651999; inhibition, % at 12.5 µM; 360,000 compounds, 0.38% hits; Purified CSN, SCF-Nedd8-OG deneddylation, fluorescence polarization; Q92905;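 active = pattern-corrected inhibition above about 35%, with an unprinted fluorescence ratio check between 0.5 and 1.5, limit read from the data, passing the limit was not always enough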
Target sequence (Q92905 whole entry, looked up, one chain of several): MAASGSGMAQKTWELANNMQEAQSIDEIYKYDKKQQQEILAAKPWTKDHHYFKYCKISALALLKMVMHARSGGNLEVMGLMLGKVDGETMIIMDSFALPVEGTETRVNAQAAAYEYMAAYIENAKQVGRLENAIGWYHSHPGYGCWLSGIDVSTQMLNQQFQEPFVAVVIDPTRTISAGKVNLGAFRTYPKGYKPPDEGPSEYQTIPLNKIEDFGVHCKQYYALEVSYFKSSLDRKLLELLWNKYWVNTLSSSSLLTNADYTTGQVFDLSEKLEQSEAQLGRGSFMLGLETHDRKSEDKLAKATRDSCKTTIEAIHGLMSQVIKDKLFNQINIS
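assay system = purified human Csn5 enzyme expressed in HEK293T cells | amount = 0.24 nM enzyme | buffer or medium = Tris/NaCl/DTT buffer, pH 7.5 | reagent = 10 nM SCFSkp2-Nedd8OG | compound = one concentration, 12.5 µM, 0.25% DMSO | times = 90 min reaction at room temperature | signal = FP | read-out basis = % inhibition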
Exocytosis inh – blocks lytic granule exocytosis | TALL-104 LAMP-1 surface exposure, flow cytometry; cells stimulated with thapsigargin and PMA | inhibition, % at 10 µM | 360,000 compounds, 0.66% hits | AID 651702;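 active = inhibition above about 55%, limit read from the data; inconclusive = no clear call, values can overlap the other calls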
Hits are given with their value; n = inactive; u = inconclusive; + = active, no number.

SMILES	Myeloid diff 2	HNF4A DNA FP	CSN inh	Exocytosis inh
Cc1noc(C)c1CCC(=O)NC1CCCN(Cc2ccc(CC(C)C)cc2)C1 (centres undefined)	n	n	n	n
COc1cc(OC)cc(-c2nnc(SCC(=O)N(C(C)C)C(C)C)o2)c1	n	n	n	n
Cc1c(Cl)c([N+](=O)[O-])nn1Cc1ccc(C(=O)Nc2ccc(Cl)cn2)o1	n	n	n	n
Cc1cccc(NC(=O)/C=C/c2ccc([N+](=O)[O-])s2)c1	u	n	n	n
COc1ccccc1C(=O)Nc1nc2cc3c(cc2s1)OCCO3	+	n	n	n
CC(=O)Nc1ccc(C(=O)NNC(=O)CCc2ccccc2)cc1	n	n	n	n
CCc1ccc(S(=O)(=O)/N=C2/C=C(Sc3ncn[nH]3)C(=O)c3ccccc32)cc1	n	n	n	98
CCn1c(C)cc(/C=C2/SC(=S)N(CC(=O)O)C2=O)c1C	n	44	n	n
Cc1ccc(Cc2c(-c3cccc(Cl)c3)nc3ccc(C)cn23)cc1	n	n	n	n
O=S(=O)(NCC(O)c1ccccc1)c1cc(Cl)sc1Cl (centres undefined)	n	n	n	n
Cc1ccc(/C=C2\SC(=S)N(/N=C/c3cc([N+](=O)[O-])ccc3O)C2=O)o1	n	n	56	n
NC(=O)c1c(NC(=O)c2ccccc2)sc2c1CCN(Cc1ccccc1)C2	n	n	46.3	n
CCOc1ccc(NC(=O)CCC(=O)c2ccc(OC)cc2)cc1	n	n	n	n
COCCCn1c(SCC(=O)N2CCOCC2)nnc1-c1ccco1	n	n	n	n
CN(C(=O)c1cccc(NC(=O)Cc2ccc(NC(=O)C3CCN(C(=O)C4CCCC4)CC3)cc2)c1)C1CCCCC1	n	n	n	n
CN(C)c1ccc(C(=N)Cc2ccc3ccccc3n2)cc1	+	n	44	n
CCOC(=O)c1c(NC(=O)COc2ccccc2C#N)sc2c1CC(C)(C)NC2(C)C	n	n	n	56.6
Cc1cccc(-n2c(C)c(-c3ccccc3)[nH]c2=S)c1	+	n	n	n
CCOC(=O)c1ccccc1NS(=O)(=O)c1ccccc1	n	n	n	n
COc1cc(C)c(C(=O)CC(=O)c2c(C)cc(OC)cc2C)c(C)c1	+	n	n	n
Cc1nn(CC(=O)N2CCN(c3ccccc3)CC2)c(C)c1[N+](=O)[O-]	+	n	n	n
CCOc1ccccc1C(=O)N(Cc1ccccc1)Cc1cc2cc3c(cc2[nH]c1=O)OCCO3	+	n	n	n
CCCCCn1nnnc1-c1nc2cc(C)c(C)cc2[nH]c1=O	n	n	n	n
CNC(=O)c1ccsc1NC(=O)CCS(=O)(=O)c1ccc(F)cc1	n	n	n	n
CN1CCC(N(C)C(=O)c2cc(-c3ccccc3Cl)nc3ccccc23)CC1	+	n	n	n
SMILES	Myeloid diff 2	HNF4A DNA FP	CSN inh	Exocytosis inh
Cc1noc(/C=C/c2ccccn2)c1[N+](=O)[O-]	+	n	n	n
CCOc1ccccc1CN1CCN(Cc2cn(C)nc2-c2ccccc2)CC1CCO (centres undefined)	n	n	n	n
COc1ccc(CNCCNC(=O)c2nonc2N)cc1OC	+	n	n	n
COCC(=O)N1C[C@H]2CON(C)[C@H]2C[C@H]1c1cccc(-c2ccccc2)c1	n	n	n	n
Cc1ccc(OCc2ccccc2C)c([N+](=O)[O-])n1	+	n	n	n
O=C(O)c1ccc(NC2=C/C(=N/S(=O)(=O)c3ccccc3)c3ccccc3C2=O)cc1	n	n	n	58
COc1cc(C)c(S(=O)(=O)n2nnc3ccccc32)cc1C	n	n	n	n
O=C(Nc1cc(Cl)ccc1-n1cncn1)c1ccc([N+](=O)[O-])s1	+	n	n	n
O=C(CC(Nc1ccccc1)C(=O)O)c1ccccc1 (centres undefined)	n	n	n	n
CCOC(=O)c1ccccc1NS(=O)(=O)c1cnn(CC)c1C	n	n	n	n
COc1cc(OC)cc(C(=O)NCC(=O)OCC(=O)Nc2ccc(C)c(S(=O)(=O)N3CCOCC3)c2)c1	n	n	n	n
C/C=C(\C)C(=O)OC1[C@H](OC(C)=O)C2(CO)C(CC1(C)C)C1=CCC3C4(C)CCC(O[C@@H]5O[C@H](C(=O)O)[C@@H](O[C@@H]6O[C@H](CO)[C@@H](O)[C@H](O)[C@H]6O)[C@H](O)[C@H]5O[C@H]5O[C@H](CO)[C@@H](O)[C@H](O)[C@H]5O)[C@](C)(CO)C4CCC3(C)[C@]1(C)C[C@H]2O (some centres undefined)	n	n	n	71
O=C(N/N=C/c1cccnc1)c1cc2c(ccc3ccccc32)o1	n	n	55	n
CC(=O)c1ccc(N2CCN(S(=O)(=O)c3ccc4c(c3)NC(=O)CC(=O)N4)CC2)cc1	+	n	n	n
